# 14-3-3 Bad PPI: inhibitors of 14-3-3 zeta/Bad binding, primary screen, biochemical, TR-FRET, bovine 14-3-3 zeta; 220,000 compounds, 0.71% hits; AID 781, 2007; inhibition, % at 21.7 µM; 14-3-3 protein zeta/delta (Bos taurus), P63103; TR-FRET 14-3-3zeta/Dy647-pBad peptide displacement, 1 h;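 active = inhibition above about 70%, limit read from the data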
# Wee1 degr inh: Wee1 degradation inhibitors, primary screen, cell-based, HeLa, Wee1K328M-luciferase, luminescence; 220,000 compounds, 1.2% hits; AID 1321, 2008; HeLa Luc-Wee1K328M stability; 100% = proteasome inhibitor MG132 effect; reporter increase, % at 5 µM; Wee1-like protein kinase (Homo sapiens), P30291;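 active = activation above the mean of all tested compounds plus 3 SD, set per screening run, cut at about 8.8% in these data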;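 also: cells exposed to compound for 20 h before luminescence read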
# Mdm2 ligase inh: MDM2-luciferase reporter signal enhancers, primary screen, MDM2 E3 ligase inhibitor project, cell-based, luminescence, 1536-well. signal enhancement, % at 5 µM. AID 1230, 2008. cell-based MDM2 ubiquitination luciferase reporter, 2 h; 0 = plate control, 100 = twice control, blank-subtracted. E3 ubiquitin-protein ligase Mdm2 (Homo sapiens), Q00987. 210,000 compounds, 0.11% hits;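 active = signal enhancement of 30% or more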;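 also: luminescence tracks abundance of the self-degrading MDM2-luciferase fusion protein; higher signal means inhibition of MDM2 E3 ligase activity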
#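 system = mammalian cells stably expressing self-ubiquitinating, self-degrading MDM2 E3–luciferase fusion | quantity = 2000 cells per well seeded | incubation = 4 h cell settling then 2 h compound exposure, 37 °C | signal = SteadyLite luminescence, 15 min reagent step | benchmarks = plate control and blank wells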
# TbHK1 inh: Trypanosoma brucei hexokinase 1 inhibitors, primary screen, biochemical, G6PDH-coupled NADH absorbance, MLSCN library; recombinant TbHK1, G6PDH-coupled NADH A340; inhibition, % at 10 µM; AID 1430, 2008; 220,000 compounds, 0.11% hits; hexokinase 1 [Trypanosoma brucei];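 active = inhibition of 50% or more in the single-dose primary screen; inactive = inhibition below 50%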
# Hck-Nef inh: inhibitors of Nef-activated human Hck kinase, primary screen, biochemical, Z-Lyte FRET, 384-well, Hck-YEEI. Tyrosine-protein kinase HCK (Homo sapiens), P08631. Recombinant Hck-YEEI plus Nef, Z-Lyte FRET kinase assay. inhibition, % at 20 µM. 220,000 compounds, 0.68% hits;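 active = Hck-Nef kinase inhibition above about 50%, limit read from the data; inactive = inhibition below that limit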
# Target sequence (P08631 whole entry, looked up): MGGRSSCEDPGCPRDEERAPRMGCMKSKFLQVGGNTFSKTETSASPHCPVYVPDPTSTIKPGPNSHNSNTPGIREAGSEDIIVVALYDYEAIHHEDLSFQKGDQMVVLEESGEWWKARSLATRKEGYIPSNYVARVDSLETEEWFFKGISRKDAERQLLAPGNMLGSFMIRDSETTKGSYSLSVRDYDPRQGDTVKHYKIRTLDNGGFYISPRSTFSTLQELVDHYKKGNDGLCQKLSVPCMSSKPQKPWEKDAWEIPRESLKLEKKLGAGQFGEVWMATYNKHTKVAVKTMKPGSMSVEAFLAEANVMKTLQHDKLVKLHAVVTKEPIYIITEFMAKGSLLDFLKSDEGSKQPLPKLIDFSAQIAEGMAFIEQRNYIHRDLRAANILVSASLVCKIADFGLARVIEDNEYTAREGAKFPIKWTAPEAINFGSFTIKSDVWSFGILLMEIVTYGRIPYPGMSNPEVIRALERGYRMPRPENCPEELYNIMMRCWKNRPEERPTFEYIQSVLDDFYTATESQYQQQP
# Hck-Nef confirm: retest of Hck:Nef kinase inhibitor hits, confirmation, biochemical, Z-Lyte FRET, 384-well, p-Tyr peptide counterscreen | shares compounds with Hck-Nef inh | Recombinant Hck-YEEI:Nef, Z-Lyte FRET kinase assay | calls only at 10 µM | 1,300 compounds, 28% hits | AID 463188, 2010;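 active = average inhibition of at least 50%, with Z-scores no higher than 3 in both the phospho-tyrosine peptide and fluorescence counterscreens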
# Hits are given with their value; . = inactive; / = not tested or not shown; + = active, no number; [ ] = another dose, or the depositor's remark. Hits are enriched below; roughly 2.7% of the tested compounds scored in any of these assays.
SMILES,14-3-3 Bad PPI,Wee1 degr inh,Mdm2 ligase inh,TbHK1 inh,Hck-Nef inh,Hck-Nef confirm
COc1cc(/C=C2\C(=O)N(c3ccc(NC(C)=O)cc3)N=C2c2ccccc2)ccc1O,.,.,.,.,.,/
Cc1cc(NC(=O)c2ccc3c(c2)OCO3)no1,.,.,.,.,.,/
CCN1C(=O)/C(=C\c2nc3ccccc3c(=O)n2-c2ccccc2)c2ccccc21,78.4[fluorescence artefact?],.,.,.,.,/
Cc1cc(NC(=O)c2ccc(S(=O)(=O)N3CCc4ccccc43)cc2)no1,.,.,.,.,52,.
Cc1ccc(-c2nnc(SCC(=O)N3CCCC3)o2)cc1,.,.,.,.,.,/
CC(C)C[C@H](CO)Nc1nc(Nc2cccc(Cl)c2)c2ncn(C(C)C)c2n1,.,/,.,.,106,+
COCCCNC(=O)CNC(=S)N(Cc1ccc(F)cc1)C1CCCCC1,.,10.3,.,.,.,/
Cc1ccc(C(=O)NC(=S)Nc2ccc(-c3ccc(CO)o3)cc2)cc1,.,.,.,.,61.0,.
COc1ccc(-c2cnnc(N/N=C/c3ccc(-c4ccc([N+](=O)[O-])cc4)o3)n2)cc1,93.9,.,.,.,84.1,+
COc1nc(N=C(N)N)nc2ccc(C)cc12,.,.,.,.,.,/
Cc1ccc(-c2[nH]ncc2/C=N/n2c(C)nc3ccccc3c2=O)cc1,.,.,.,.,60,.
CN=C(C)/C(C(=O)OC)=C(/O)c1ccc(Cl)cc1Cl,.,.,.,.,.,/
CCC/C=N/NC(=O)c1cccc(Br)c1,.,.,.,.,119,.
Cc1ccc(C2Nc3ccc4ccccc4c3C3=C2C(=O)CC(C)(C)C3)o1 (stereo not given),.,.,/,.,.,/
O=C(SCC(O)C(O)CS)c1cccs1 (stereo not given),.,/,.,.,.,/
CC(=O)Nc1ncnc2c1c(-c1ccc(Cl)cc1)nn2C(C)(C)C,.,.,.,.,+,+
COc1cccc(Nc2ncc(C#N)c(N)n2)c1,.,.,.,.,57,+
O=c1cc(CN2CCN(C/C=C/c3ccccc3)CC2)c2cc(O)c(-c3ccccc3)cc2o1,.,.,.,.,.,/
O=c1oc2ccccc2c2c1SC(C(F)(F)F)C2 (stereo not given),.,.,/,.,.,/
CCn1c(COc2ccc(OC)cc2)nc2ccccc21,.,8.8,.,.,.,/
O=C(c1cnccn1)N1CCc2ccccc2C1,93.3,.,.,.,.,/
COc1ccc(/C=C2\N=C(c3ccccc3Cl)NC2=O)cc1,.,.,.,.,.,/
Cc1ccc(-c2nc(N/N=C/c3ccccc3[N+](=O)[O-])c3ccccc3n2)cc1,.,.,.,.,56,.
CC(C)(C)C(=O)NC(NC(=S)Nc1sc2c(c1C#N)CCCC2)C(Cl)(Cl)Cl (stereo not given),.,.,.,.,.,/
O=C(N/N=C/c1ccncc1)c1ccc(NC(=O)c2ccc(Cl)cc2)cc1,.,.,.,.,57.9,.
CCOC(=O)Cn1nc(-c2ccc(Cl)cc2)ccc1=O,.,.,.,.,.,/
COc1ccc(C2CC(c3ccccc3)=NN2c2ccc(S(N)(=O)=O)cc2)cc1OC (stereo not given),.,.,.,.,74,.
CSCC[C@@H](C(=O)Nc1ccc2c(c1)OCCO2)N1Cc2ccccc2C1=O,.,.,.,.,.,/
O=C(Nc1cccnc1)c1cccc(S(=O)(=O)N2CCCCC2)c1,.,.,.,.,.,/

# Screening results deposited in PubChem by several laboratories.
